The source made the active and inactive calls. The calls are words filed in the database; no cut-off is given here.
Assays:
[1] = Metabolic stability in human liver microsomes assessed as half life at 50 uM measured upto 60 mins by HPLC method; type: ADME, Microsome
Method in brief: (§1)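 Human liver microsomes (0.4–0.5 mg protein) or S-9 (1 mg) with 50 μM compound in 50 mM potassium phosphate pH 7.4 plus NADPH-generating system, 37 °C shaking for 0, 7, 15, 30, 60 min; stopped with cold acetonitrile; HPLC C18, isocratic water/acetonitrile with 0.05% TFA, UV 275.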

[2] = Metabolic stability in human liver S9 fraction assessed as half life at 50 uM measured upto 60 mins by HPLC method; type: ADME, subcellular; method in brief: as §1
[3] = Toxicity in ip dosed BALB/c mouse assessed as lethal dose; type: organism-based; conditions: in vivo
[4] = Toxicity in BALB/c mouse assessed as behavioral effects at 100 mg/kg, ip monitored for 30 mins; type: organism-based; conditions: in vivo, 0.5 h
Method in brief: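 Adult male BALB/c mice, four per compound, 100 mg/kg i.p.; behaviour (lethargy, immobilization, seizures, shaking) observed for 30 min; lethality recorded at 24 h.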

[5] = AUC in Sprague-Dawley rat at 5 mg/kg, iv measured upto 25 hrs by LCMS analysis; type: ADME, organism-based; set-up: route intravenous, dose 5 mg/kg, time <=25; conditions: in vivo
[6] = Tmax in Sprague-Dawley rat at 25 mg/kg, po measured upto 25 hrs by LCMS analysis; type: ADME, organism-based; conditions: in vivo
[7] = Cmax in Sprague-Dawley rat at 5 mg/kg, iv measured upto 25 hrs by LCMS analysis; type: ADME, organism-based; set-up: route intravenous, dose 5 mg/kg, time <=25; conditions: in vivo
Heart = experiment: Antiarrhythmic activity in H2O2-perfused Sprague-Dawley rat heart assessed as resolution of arrhythmias to normal sinus rhythm at 10 uM after 30 to 40 mins; type: functional, tissue-based; conditions: time 30-40 min
Method in brief: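 Perfused ex vivo hearts from aged rats; continuous perfusion of H2O2 (0.1 mM) induces EADs and ectopic beats progressing to VT/VF; test compound perfused at 10 μM with H2O2 still present; rhythm followed for conversion to sinus rhythm.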

[8] = Cmax in Sprague-Dawley rat at 25 mg/kg, po measured upto 25 hrs by LCMS analysis; type: ADME, organism-based; set-up: route oral, dose 25 mg/kg, time <=25; conditions: in vivo
[9] = Metabolic stability in human liver S9 fraction assessed as compound remaining at 50 uM after 1 hr by HPLC method; type: ADME, subcellular; conditions: read-out: Stabilty; method in brief: as §1
[10] = AUC in Sprague-Dawley rat at 25 mg/kg, po measured upto 25 hrs by LCMS analysis; type: ADME, organism-based; set-up: route oral, dose 25 mg/kg, time <=25; conditions: in vivo
[11] = Tmax in Sprague-Dawley rat at 5 mg/kg, iv measured upto 25 hrs by LCMS analysis; type: ADME, organism-based; conditions: in vivo
[12] = Half life in Sprague-Dawley rat at 5 mg/kg, iv measured upto 25 hrs by LCMS analysis; type: ADME, organism-based; conditions: in vivo
[13] = Metabolic stability in human liver microsomes assessed as compound remaining at 50 uM after 1 hr by HPLC method; type: ADME, Microsome; conditions: read-out: Stabilty; method in brief: as §1
[14] = Half life in Sprague-Dawley rat at 25 mg/kg, po measured upto 25 hrs by LCMS analysis; type: ADME, organism-based; conditions: in vivo
[15] = Oral bioavailability in Sprague-Dawley rat at 25 mg/kg measured upto 25 hrs by LCMS analysis; type: ADME, organism-based; conditions: in vivo
[16] = Toxicity in BALB/c mouse assessed as lethargy at 100 mg/kg, ip monitored for 30 mins; type: organism-based; conditions: in vivo, 0.5 h
[17] = Toxicity in BALB/c mouse assessed as central nervous system effects at 100 mg/kg, ip; type: organism-based; conditions: in vivo
[18] = Antiarrhythmic activity in patient-derived hiPSC-CMs carrying LQT3 mutation assessed as cessation dose for cell beating; type: functional, Homo sapiens, iPSC-CM
[19] = Antiarrhythmic activity in patient-derived hiPSC-CMs carrying LQT3 mutation assessed as shortening dose of action potential; type: functional, Homo sapiens, iPSC-CM
[20] = Inhibition of potassium channel (unknown origin) expressed in CHO cells assessed as reduction in potassium current by automated patch clamp method; type: cell-based
[21] = Inhibition of sodium channel (unknown origin) expressed in HEK cells assessed as reduction in peak sodium current by automated patch clamp method; type: cell-based; conditions: Homo sapiens, HEK293
[22] = Antiarrhythmic activity in hiPSC-CMs assessed as dose for induction of early after depolarizations; conditions: human, ipsc-cm
[23] = Inhibition of sodium channel (unknown origin) expressed in HEK cells assessed as reduction in late inward sodium current by automated patch clamp method; type: cell-based; conditions: Homo sapiens, HEK293
[24] = Antiarrhythmic activity in patient-derived hiPSC-CMs carrying LQT3 mutation assessed as shortening of action potential duration; type: functional, Homo sapiens; conditions: ipsc-cm; read-out: EC50
[25] = Antiarrhythmic activity in hiPSC-CMs assessed as fold prolongation of action potential relative to control; conditions: human, ipsc-cm
[26] = Antiarrhythmic activity in hiPSC-CMs assessed as cessation dose of cell beating; conditions: human, ipsc-cm
Homo sapiens [27] = organism: Homo sapiens; experiment: Selectivity index, ratio of IC50 for potassium channel (unknown origin) expressed in HEK cells assessed as reduction in potassium current to IC50 for sodium channel (unknown origin) expressed in HEK cells assessed as reduction in late inward sodium current; type: cell-based
[28] = Antiarrhythmic activity in patient-derived hiPSC-CMs carrying LQT3 mutation assessed as fold shortening of action potential duration relative to control; type: functional, Homo sapiens, iPSC-CM
Homo sapiens [29] = organism: Homo sapiens; experiment: Selectivity index, ratio of IC50 for sodium channel (unknown origin) expressed in HEK cells assessed as reduction in peak sodium current to IC50 for sodium channel (unknown origin) expressed in HEK cells assessed as reduction in late inward sodium current; type: cell-based
[30] = Chemical stability in pH 7.4 phosphate buffer assessed as half life at 100 uM by RP-HPLC analysis; type: physicochemical
[31] = Chemical stability in pH 3 phosphate buffer assessed as half life at 100 uM by RP-HPLC analysis; type: physicochemical
Cytochrome P450 3A4 = Cytochrome P450 3A4 (Homo sapiens, UniProt P08684); experiment: Drug metabolism assessed as human CYP3A4-mediated metabolism per ug protein; type: ADME; conditions: recombinant enzyme
[32] = Antiarrhythmic activity in hiPSC-CMs assessed as prolongation of action potential; set-up: species or system Homo sapiens, iPSC-CM; conditions: ipsc-cm
Homo sapiens [33] = organism: Homo sapiens; experiment: Selectivity index, ratio of IC50 for potassium channel (unknown origin) expressed in CHO cells assessed as reduction in potassium current to IC50 for sodium channel (unknown origin) expressed in HEK cells assessed as reduction in late inward sodium current
Cytochrome P450 3A5 = Cytochrome P450 3A5 (Homo sapiens, UniProt P20815); experiment: Drug metabolism assessed as human CYP3A5-mediated metabolism per ug protein; type: ADME; conditions: recombinant enzyme
Cytochrome P450 2D6 = Cytochrome P450 2D6 (Homo sapiens, UniProt P10635); experiment: Drug metabolism assessed as human CYP2D6-mediated metabolism per ug protein; type: ADME; conditions: recombinant enzyme
Chain of Cytochrome P450 2D6 (P10635 whole entry): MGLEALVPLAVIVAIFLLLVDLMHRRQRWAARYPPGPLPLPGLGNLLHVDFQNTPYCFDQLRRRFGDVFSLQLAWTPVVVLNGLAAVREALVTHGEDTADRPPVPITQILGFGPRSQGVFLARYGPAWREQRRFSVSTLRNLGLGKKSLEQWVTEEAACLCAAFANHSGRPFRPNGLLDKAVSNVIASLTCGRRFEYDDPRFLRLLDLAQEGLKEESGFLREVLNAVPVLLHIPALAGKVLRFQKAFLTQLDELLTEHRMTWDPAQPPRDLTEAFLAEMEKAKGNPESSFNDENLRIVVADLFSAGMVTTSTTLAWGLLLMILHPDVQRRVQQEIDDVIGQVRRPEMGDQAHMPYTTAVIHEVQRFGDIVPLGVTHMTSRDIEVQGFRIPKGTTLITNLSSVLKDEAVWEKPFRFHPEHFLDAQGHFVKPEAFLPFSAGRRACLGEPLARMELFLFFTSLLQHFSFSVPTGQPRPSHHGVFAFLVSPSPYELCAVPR

Chain of Cytochrome P450 3A5 (P20815 whole entry): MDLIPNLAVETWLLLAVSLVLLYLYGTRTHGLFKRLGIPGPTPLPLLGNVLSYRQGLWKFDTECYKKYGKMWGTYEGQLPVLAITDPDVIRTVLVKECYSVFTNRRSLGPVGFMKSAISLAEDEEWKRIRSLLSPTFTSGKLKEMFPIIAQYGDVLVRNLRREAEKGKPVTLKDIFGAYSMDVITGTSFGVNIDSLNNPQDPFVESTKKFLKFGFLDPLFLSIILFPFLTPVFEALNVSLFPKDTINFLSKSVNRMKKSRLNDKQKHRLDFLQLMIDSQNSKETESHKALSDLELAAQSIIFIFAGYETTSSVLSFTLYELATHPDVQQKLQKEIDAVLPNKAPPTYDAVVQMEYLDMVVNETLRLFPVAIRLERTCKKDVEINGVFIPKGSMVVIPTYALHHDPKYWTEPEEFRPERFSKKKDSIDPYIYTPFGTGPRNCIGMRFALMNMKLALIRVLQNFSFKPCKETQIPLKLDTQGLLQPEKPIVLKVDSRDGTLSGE
Chain of Cytochrome P450 3A4 (P08684 whole entry): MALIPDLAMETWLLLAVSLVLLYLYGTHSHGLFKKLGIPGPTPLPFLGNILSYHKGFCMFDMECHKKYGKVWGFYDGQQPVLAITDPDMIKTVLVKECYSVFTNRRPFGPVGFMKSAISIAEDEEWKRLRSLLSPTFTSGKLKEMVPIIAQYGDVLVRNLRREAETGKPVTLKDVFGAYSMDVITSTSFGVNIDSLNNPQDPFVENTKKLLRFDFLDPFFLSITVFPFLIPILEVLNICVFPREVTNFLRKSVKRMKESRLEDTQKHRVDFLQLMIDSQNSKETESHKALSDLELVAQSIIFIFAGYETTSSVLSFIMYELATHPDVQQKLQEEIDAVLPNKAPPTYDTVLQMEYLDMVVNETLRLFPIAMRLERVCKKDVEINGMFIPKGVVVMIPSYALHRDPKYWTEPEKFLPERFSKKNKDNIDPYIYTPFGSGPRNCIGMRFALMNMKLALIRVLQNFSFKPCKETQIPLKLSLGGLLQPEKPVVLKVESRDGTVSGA

Row | Compound | LD50 [3] | AUC [5] | Tmax [6] | Cmax [7] | Cmax [8] | remaining at 1 h, 50 µM [9] | AUC [10] | Tmax [11] | t1/2 [12] | remaining at 1 h, 50 µM [13] | t1/2 [14] | Activity [18] | Activity [19] | IC50 [20] | IC50 [21] | Activity [22] | IC50 [23] | EC50 [24] | Activity [26] | fold change (FC) [28] | also measured
1 | Cc1cc(C)cc(OC[C@H](N)c2ccccc2)c1.Cl | > 200 mg/kg | – | – | – | – | – | – | – | – | – | – | – | – | – | – | – | – | – | – | – | half-life at 50 µM [1]: 6.77 h; half-life at 50 µM [2]: 16.9 h; Activity [4]: Non-Toxic
2 | Cl.N[C@@H](COc1ccccc1C(F)(F)F)c1ccccc1 | > 200 mg/kg | 280 ng·h/mL | 1.5 h | 249 ng/mL | 258 ng/mL | > 95% | 1556 ng·h/mL | 0.18 h | 1.2 h | > 95% | 5.3 h | – | – | – | – | – | – | – | – | – | Activity (Heart): Active; Activity [4]: Non-Toxic; bioavailability [15]: 100%
3 | Cc1cc(C)cc(OC[C@@H](N)c2ccccc2)c1.Cl | > 200 mg/kg | – | – | – | – | > 95% | – | – | – | > 95% | – | – | – | – | – | – | – | – | – | – | Activity [16]: Toxic; Activity [17]: Toxic
4 | Cc1ccc(C)c(OCC(N)C2CC2)c1.Cl (centres undefined) | – | – | – | – | – | – | – | – | – | – | – | 200 µM | 66 µM | 98 µM | 162 µM | 66 µM | 51.8 µM | 0.022 µM | 200 µM | 1.11 | fold change (FC) [25]: 1.686; Ratio IC50 (Homo sapiens [27]): 1.9
5 | COCCNC(COc1cccc(C)c1C)c1ccccc1.Cl (racemic) | – | – | – | – | – | – | – | – | – | – | – | 200 µM | 133 µM | 27.6 µM | 25.8 µM | Not Active | 0.747 µM | 5.73 µM | Not Active | 1.508 | Ratio IC50 (Homo sapiens [29]): 34.5; half-life at 100 µM [30]: > 720 h; half-life at 100 µM [31]: > 720 h; Activity [25]: Not Active
6 | Cc1ccccc1OC[C@H](N)c1ccccc1.Cl | – | – | – | – | – | – | – | – | – | – | – | – | – | – | – | – | – | – | – | – | half-life at 50 µM [1]: 6.08 h; half-life at 50 µM [2]: 6.8 h
7 | Cl.NC(COc1ccccc1C(F)(F)F)c1ccccc1 (racemic) | – | 544 ng·h/mL | 1.5 h | 250 ng/mL | 226 ng/mL | – | 1008 ng·h/mL | 0.17 h | 3.2 h | – | 6.5 h | 66 µM | 22 µM | 37.5 µM | 41.1 µM | Not Active | 1.04 µM | < 0.8 µM | 66 µM | 1.783 | Drug metabolism (Cytochrome P450 3A4): 15.4 pmol/min; EC50 [32]: Not Active; half-life at 100 µM [30]: > 720 h; Ratio IC50 (Homo sapiens [33]): 36.1; Drug metabolism (Cytochrome P450 3A5): 42.6 pmol/min; Drug metabolism (Cytochrome P450 2D6): 43.6 pmol/min; half-life at 100 µM [31]: > 360 h; bioavailability [15]: 38%
8 | Cl.N[C@H](COc1ccccc1C(F)(F)F)c1ccccc1 | > 200 mg/kg | 407 ng·h/mL | 1.5 h | 219 ng/mL | 226 ng/mL | > 95% | 1008 ng·h/mL | 0.17 h | 3.8 h | > 95% | 6.5 h | – | – | – | – | – | – | – | – | – | Activity [16]: Toxic; Activity [17]: Toxic; bioavailability [15]: 42%
9 | Cl.NC(COc1cc(C(F)(F)F)cc(C(F)(F)F)c1)c1ccccc1 (centres undefined) | – | – | – | – | – | – | – | – | – | – | – | 66 µM | 22 µM | 7.16 µM | 20 µM | Not Active | 1.03 µM | 23.1 µM | 133 µM | 1.208 | EC50 [32]: Not Active; Ratio IC50 (Homo sapiens [29]): 19.4

— ChEMBL document CHEMBL4808187, “Antiarrhythmic Hit to Lead Refinement in a Dish Using Patient-Derived iPSC Cardiomyocytes” (J Med Chem, 2021)
